Source: PubChem BioAssay
S1P4 antag = human S1P4 receptor antagonism; S1P4-expressing cells, antagonist mode, reporter read-out; 220,000 tested, 0.26% active; inhibition, % at 4.98 µM; in the data active means inhibition above about 29%
S1P4 ag = activates the human S1P4 receptor | activation, % at 4.98 µM | O95977 | 220,000 tested, 0.35% active | S1P4-expressing cell line, agonist reporter assay; in the data active means activation above about 11%
HMGR II inh = E. faecalis class II HMG-CoA reductase inhibition | purified E. faecalis HMGR, NADPH absorbance 340 nm kinetic | inhibition, % at 10 µM | AID 1066 | 190,000 tested, 0.41% active;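 active means inhibition above a set limit, the median over all tested compounds plus 3 SD, cut at about 9.5% in these data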;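 further: enzyme runs in reverse so mevalonate oxidation gives rising NADPH absorbance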
Calb biofilm kill = mixtures killing C. albicans biofilm | C. albicans biofilm persisters + clotrimazole, fluorescence viability; primary screen in compound mixtures of four per well | inhibition, % at 7.6 µM | 120,000 tested, 0.02% active;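 active means inhibition above 30.3% in the primary screen of four-compound pools, then above 30% when the compound was retested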;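 further: compounds exposed to preformed 24 h biofilms for 48 h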
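Incubation: 24 h biofilm formation, then 48 h compound exposure, 37 °C | Material: C. albicans biofilms | Buffer or medium: RPMI/MOPS medium, pH 7.0 | Measured by: 2-h Alamar Blue fluorescence, 535/590 nm excitation/emission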
S1P3 antagonist = S1P3 (human) receptor antagonism | inhibition, % at 4.98 µM | Q99500 | CHO S1P3 NFAT-BLA reporter, FRET fluorescence, antagonist mode | 170,000 tested, 0.27% active;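 active means inhibition above the plate cutoff, the mean inhibition of test wells on that plate plus 3 SD, cut at about 28% in these data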;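 further: cells challenged with S1P at its EC80 of 0.8 µM; blue over green emission ratio from cleaved BLA substrate after 4 h stimulation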
Rad51 HR inh = blocks human Rad51 in homologous recombination; Q06609; hRad51 DNA strand exchange, fluorescence dequenching; inhibition, % at 10 µM; 200,000 tested, 0.085% active;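 active means inhibition above 40% at the single screening dose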
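Assay system: Human Rad51 nucleoprotein filaments preassembled on unlabelled ssDNA | Reagent: Donor/quencher-labelled 47-bp dsDNA substrate | Doses: One concentration, 10 µM final | Times: 37 °C 15-min filament assembly, 30-min compound preincubation, 15-min exchange | Technique: Fluorescein emission 520 nm, excitation 485 nm | Benchmarks: Plate control and blank wells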
S1P4 ag conf = human S1P4 agonism, confirmation. shares compounds with S1P4 ag. S1P4 agonist cell-based reporter assay. activation, % at 4.98 µM. 740 tested, 7% active; in the data active means activation above about 12%
S1P1 ag = counter-screen for S1P4 agonists: agonists of human S1P1 | shares compounds with S1P4 ag | S1P1 agonist cell-based assay, activation | activation, % at 4.98 µM | 740 tested, 4% active; in the data active means activation above about 21%
Target sequence (P21453 whole entry, looked up): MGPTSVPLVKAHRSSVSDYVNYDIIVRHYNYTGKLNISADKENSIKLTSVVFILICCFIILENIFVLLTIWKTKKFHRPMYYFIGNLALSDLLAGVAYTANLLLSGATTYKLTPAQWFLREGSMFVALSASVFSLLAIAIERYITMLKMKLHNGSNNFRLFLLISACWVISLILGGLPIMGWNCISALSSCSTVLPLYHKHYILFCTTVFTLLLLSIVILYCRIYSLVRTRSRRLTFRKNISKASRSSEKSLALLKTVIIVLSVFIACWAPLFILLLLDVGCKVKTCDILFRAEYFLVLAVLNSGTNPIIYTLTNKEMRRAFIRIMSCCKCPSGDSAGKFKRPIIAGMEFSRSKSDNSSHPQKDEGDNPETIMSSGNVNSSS
Hits are given with their value; . = inactive; / = not tested or not shown. Compounds with a hit are over-represented: about 1.2% of the library has one in this group of screens.

SMILES	S1P4 antag	S1P4 ag	HMGR II inh	Calb biofilm kill	S1P3 antagonist	Rad51 HR inh	S1P4 ag conf	S1P1 ag
N#Cc1ccc(NC(=O)c2cc(=O)c3ccccc3o2)cc1	.	.	.	.	.	.	/	/
Cc1nnc(-c2ccc(Oc3ccc(Br)cc3)c([N+](=O)[O-])c2)o1	.	.	.	.	.	.	/	/
Cc1cc(NC(=O)CCC(=O)N(CC(=O)NC2CCCC2)Cc2cccs2)no1	.	33	.	.	.	.	.	.
O=C(Cn1cncn1)NCc1ccc(Cl)cc1	.	13.2	.	.	.	.	.	.
CCOc1ccccc1OCCCCN1CCCC1	.	.	.	/	.	.	/	/
Cn1c(=NC(=O)c2ccccc2[N+](=O)[O-])sc2cccc(F)c21	.	11	/	.	.	/	.	.
CCOCCCn1c(=NC(C)=O)c(C#N)cc2c(=O)n3cccc(C)c3nc21	.	12	/	.	.	.	.	28
CCn1cc(/C=C/C(=O)Nc2c(C)nn(Cc3ccccc3C)c2C)cn1	.	20.4	.	.	.	.	.	.
Cn1cccc1C(=O)NC(=O)COC(=O)CNC(=O)c1ccc(Cl)cc1Cl	.	.	.	.	.	.	/	/
O=c1oc2c(CN3CCN(CCO)CC3)c(O)ccc2cc1-c1ccccn1	.	14.4	/	.	.	.	.	.
O=C(COc1ccccc1)NCc1cccs1	.	14.0	.	/	/	.	.	.
N#Cc1c(NC(=O)CN2CCN(S(=O)(=O)c3ccc4c(c3)OCCO4)CC2)sc2c1CCC2	.	.	.	/	.	.	/	/
CN=C1S/C(=C\c2cc(C)n(-c3ccccc3F)c2C)C(=O)N1C	.	58.5	.	/	/	.	89.3	72.2
COc1cccc(NC(C(=O)Nc2cccc(C(C)=O)c2)c2ccccc2)c1 (stereo not drawn)	.	13.9	.	.	.	.	.	.
C=CCn1c(=O)c(C#N)cc2c(=O)n3ccccc3nc21	.	11	.	/	.	.	12	31
Cc1ccc(C(=O)N(CC#N)CC#N)cc1C	.	.	.	.	.	.	/	/
CN(C)C(=O)CSc1nc2ccccc2c(=O)[nH]1	.	.	.	/	.	/	/	/
CCOC(=O)C1=C(C)Nc2nc(C)nn2C1c1ccc(C)cc1 (stereo not drawn)	.	13	.	.	.	/	.	.
O=C(Nc1cccnc1)Nc1ccc2c(c1)OCO2	.	.	.	/	.	.	/	/
CCOC(=O)CSc1ccc(-c2nc3ccccc3[nH]2)cn1	.	19.1	.	/	/	.	.	.
CCn1ncc(Br)c1C(=O)Nc1ccc(C(=O)OC(C)C)cc1	.	.	.	/	/	.	/	/
COc1cccc(CNC(=S)NC2CCCC2)c1	.	.	.	.	.	.	/	/
NC(=O)COC(=O)C(Cc1ccccc1)NS(=O)(=O)c1ccccc1F (stereo not drawn)	/	/	/	/	.	.	/	/
Cc1ccccc1NS(=O)(=O)c1cc(OCC(N)=O)c(C)cc1Cl	.	14.7	.	.	.	/	.	.
Cc1ccc(NC(=O)Cn2cnc3ccccc32)cc1C	.	57.6	.	.	.	.	.	.
SMILES	S1P4 antag	S1P4 ag	HMGR II inh	Calb biofilm kill	S1P3 antagonist	Rad51 HR inh	S1P4 ag conf	S1P1 ag
CCOc1ccc(S(=O)(=O)NCc2ccccc2)cc1C(N)=O	.	11	.	.	.	.	.	.
Cc1nc(SCC#N)c2c(C)c(C)sc2n1	.	.	.	/	.	.	/	/
N#Cc1cc2c(=O)n3ccccc3nc2n(-c2ccc(Cl)cc2)c1=O	.	.	.	.	.	.	/	/
Cn1cccc1C(=O)NC(=O)COC(=O)CNC(=O)CNC(=O)c1ccc(Cl)cc1Cl	.	22.0	.	.	.	.	.	.
Cc1ccc2[nH]c(=O)c(CN(C)C(=O)c3cccs3)cc2c1	.	21.6	.	.	.	.	.	.
Cc1nc2cc(NC(=O)Nc3cccc4ccccc34)ccc2n1C	.	.	.	.	.	.	/	/
CN(C)c1ccc(N2C(=O)CC(Sc3ccccc3C(=O)O)C2=O)cc1 (stereo not drawn)	.	11	.	.	.	/	.	.
CCCCCCCCNc1nc(Cl)nc(NCCN2CCOCC2)n1	.	17	.	.	.	.	.	.
O=S(=O)(Nc1cccc(CCc2ccccn2)c1)c1ccc(Cl)cc1	.	.	/	.	.	.	/	/
O=[N+]([O-])c1ccc(COc2ccc(-c3[nH]ncc3-c3ccc(Cl)cc3)c(O)c2)cc1	.	114	.	.	.	.	.	.
CC(C)OCCCn1c(=NC(=O)c2cccs2)c(C#N)cc2c(=O)n3ccccc3nc21	.	19	/	.	.	.	.	.
COCCSc1nnc(NC(=O)c2ccc3c(c2)OCO3)s1	.	.	.	.	.	.	/	/
COC(=O)N/N=C/c1cc(Cl)cc(Cl)c1OCc1ccccc1	.	.	.	.	.	.	/	/
O=C(NCC1CCCO1)/C(=C\c1cccc([N+](=O)[O-])c1)NC(=O)c1ccccc1 (stereo not drawn)	.	.	.	.	.	.	/	/
COc1ccc(S(=O)(=O)n2nc(C)cc2C)c(C)c1C	.	48.1	.	/	/	.	.	.
CCC(C)(C)n1nnnc1C(c1ccncc1)N1CCN(c2cccc(OC)c2)CC1 (stereo not drawn)	.	.	.	/	.	.	/	/
Cc1ccc(NC(=O)c2ccc(N/N=C/c3cccc(O)c3)c([N+](=O)[O-])c2)cc1	.	14	.	/	/	.	.	.
O=C(c1ccc2ccccc2n1)N1CCN(c2ccccc2)CC1	.	.	.	/	.	.	/	/
O=C(Nc1cccc(S(=O)(=O)Nc2ccc(Cl)cc2)c1)c1ccc(Cl)nc1	.	.	.	.	.	.	/	/
C/C(CC(=O)Nc1ccc(Br)cc1)=N\NC(=O)Cc1csc(N)n1	.	101.4	/	.	.	.	.	.
COc1ccc([C@@H]2Sc3cc(OC)ccc3N(CCN(C(C)C)C(C)C)C(=O)[C@H]2OC(C)=O)cc1	.	.	.	.	/	.	/	/
CCN(CC)C(=O)Cn1c(=O)n(CCCCCC(=O)Nc2ccccc2)c(=O)c2sccc21	.	11.6	.	.	.	.	.	.
CCCCNC(=O)CN1C(=O)NC(CCc2ccccc2)C1=O (stereo not drawn)	.	.	.	.	.	.	/	/
CCc1ccc(/C(C)=N/NC(=O)c2ccccn2)cc1	.	12.0	.	.	.	.	.	.
COc1cc(Br)cc(C=Nc2cccc(C(F)(F)F)c2)c1O	.	13.5	.	.	.	.	.	.
CCOC(=O)N1CCN(C(=O)Cn2ncc3ccccc32)CC1	.	.	.	/	.	.	/	/
O=C(CSCc1ccc(Br)cc1)Nc1ccc(S(=O)(=O)N2CCOCC2)cc1	.	.	.	/	/	/	/	/
Cc1nc(C(N)=O)nc2ccccc12	.	.	/	.	.	.	/	/
